The text below walks through data of ChEMBL document CHEMBL1150290, “Novel anti-inflammatory agents based on pyridazinone scaffold; design, synthesis and in vivo activity” (Bioorg Med Chem, 2008).

The test system of data set [1] is Rattus norvegicus. Put plainly: Toxicity in Albino rat assessed as gastric-ulcerogenic effect at 30 uM/kg, po twice daily for 3 days. The data set is classed as organism-based. Conditions: in vivo, 72 h, 30 µM/kg per day. The procedure, abridged:
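Male albino rats (100–120 g), six per group, fasted 12 h with water ad libitum. Compounds given orally in two equal doses at 0 and 12 h for three successive days, 30 µM/kg per day; controls received 1% gum acacia orally. Rats killed with diethyl ether 6 h after the last dose and stomachs removed. Lesion severity scored on an arbitrary scale as ulcer index; % ulceration = ulcer-bearing animals/total × 100.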

Data set [2] relates to Rattus norvegicus. Put plainly: Antiinflammatory activity against carrageenan-induced paw edema in sc dosed Albino rat assessed as inhibition of paw edema volume measured 4 hrs after carrageenan challenge. The data set is classed as functional. The procedure, abridged: (§1)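 Rats randomized into groups of six. Edema induced by subplantar injection of 50 µL 2% carrageenan in 0.9% saline. Compounds in DMSO given sc at 5, 10, 15, 20 and 25 µmol/kg, 1 h before carrageenan; controls got DMSO. Paw volume read by water plethysmometer immediately and 4 h after carrageenan. Protection = (Vc − Vd)/Vc × 100. ED50 taken from dose-response curves at 4 h. Means ± SEM.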

For data set [3], the system named is Rattus norvegicus. Briefly: Antiinflammatory activity in sc dosed Albino rat assessed as protection against carrageenan-induced paw edema measured 4 hrs after carrageenan challenge relative to indomethacin. The data set is classed as functional. Background: In the carrageenan paw model, swelling and tenderness develop within hours.
The test system of data set [4] is Rattus norvegicus. Briefly: Antiinflammatory activity in sc dosed Albino rat assessed as protection against carrageenan-induced paw edema measured 4 hrs after carrageenan challenge. The data set is classed as functional. Summed up: as §1

In general, ED50 refers to the dose at which the effect has come halfway, by size or by number of responders. As to `CN1N=C(/C=C/c2ccc3c(c2)OCO3)CCC1=O`, in data set [1], the Activity worked out at 10%. The ED50 in data set [2] worked out at 34.3 µmol/kg.

Consider `O=C1CCC(/C=C/c2ccc3c(c2)OCCO3)=NN1`, for which the Activity in data set [1] stood at 0%. In addition, the ED50 in data set [2] stood at 27 µmol/kg.

In the case of `O=C1CCC(/C=C/c2ccc(-c3ccccc3)cc2)=NN1c1ccccc1`, in data set [1], the Activity turned out to be 10%. The ED50 in data set [2] came to 38.6 µmol/kg.

Regarding `O=C1CCC(CCc2ccc3c(c2)OCCO3)=NN1`, the Activity in data set [3] stood at 82.28; in data set [4], 61.22%; in data set [1], 0%. In addition, the ED50 in data set [2] was 17 µmol/kg.

As for `O=C1CCC(/C=C/c2ccc(-c3ccccc3)cc2)=NN1`, in data set [1], the Activity stood at 10%. Also, the ED50 in data set [2] amounted to 24.6 µmol/kg.

As to `O=C1CCC(/C=C/c2ccc(Oc3ccccc3)cc2)=NN1`, the Activity in data set [1] is 0%. The ED50 in data set [2] was 28.8 µmol/kg.

Consider `CN1N=C(/C=C/c2ccc(-c3ccccc3)cc2)CCC1=O`, for which the Activity in data set [1] is listed as 20%. Also, the ED50 in data set [2] was 32.4 µmol/kg.

For `CN1N=C(CCc2ccc(-c3ccccc3)cc2)CCC1=O`, the Activity in data set [1] worked out at 0%. Moreover, in data set [2], the median effective dose (ED50) was 22.3 µmol/kg.

With `O=C1CCC(CCc2ccc(-c3ccccc3)cc2)=NN1`, the Activity in data set [3] was found to be 78.17; in data set [4], 58.16%; in data set [1], 10%. Besides, the ED50 in data set [2] worked out at 18.7 µmol/kg.

On to `Cc1ccc(-c2cc(C(F)(F)F)nn2-c2ccc(S(N)(=O)=O)cc2)cc1` [CELECOXIB], for which the Activity was determined as 104.23 in data set [3], 77.5% in data set [4] and 0% in data set [1]. Besides, the ED50 in data set [2] was found to be 16.7 µmol/kg.

With `COc1ccc2c(c1)c(CC(=O)O)c(C)n2C(=O)c1ccc(Cl)cc1` [INDOMETHACIN], the Activity is given as 74.4% in data set [4] and 100% in data set [1]. In addition, the ED50 in data set [2] was determined as 9.7 µmol/kg.
